# Data reported in ChEMBL document CHEMBL4680306, “The 3-D conformational shape of N-naphthyl-cyclopenta[d]pyrimidines affects their potency as microtubule targeting agents and their antitumor activity” (Bioorg Med Chem, 2021).
# What was measured:
# [1] = tested on: MDA-MB-435; assay: Antiproliferative activity against human MDA-MB-435 cell line assessed as inhibition of cell proliferation measured after 48 hrs by SRB assay; format: functional, cell-based; settings: MDA-MB-435, 48 h
# In short: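 MDA-MB-435 melanoma cells were assessed by sulforhodamine B assay. IC50 is the mean ± SD of at least three independent experiments, each run in triplicate.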
# [2] = Induction of microtubule depolymerisation in rat A-10 cell line measured after 18 hrs by indirect immunofluorescence method; settings: a10
# In short: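 Rat A-10 cells, chosen because they arrest in interphase without significant mitotic accumulation, were exposed to compounds for 18 h. Cellular microtubules were then visualized by indirect immunofluorescence. EC50 values come from at least three independent experiments.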
# [3] = tested on: U-251; assay: Cytotoxicity against human U251 cell line assessed as inhibition of cell growth after 48 hrs by SRB assay; format: functional, cell-based; settings: U-251, 48 h
# [4] = Inhibition of bovine tubulin polymerization assessed as reduction in extent of assembly preincubated for 15 mins followed by addition of reaction mixture measured after 20 mins by turbidimetric assay; set-up: species or system Bos taurus
# In short: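 After chilling, GTP was added (0.4 mM final). Turbidity at 350 nm was read after a jump from 0 °C to 30 °C.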
# [5] = Relative resistance, ratio of IC50 for inhibition of beta3 Tubulin (unknown origin) expressed in human HeLa cell line assessed as inhibition of cell proliferation to IC50 antiproliferative activity against human HeLa cells
# [6] = tested on: HeLa; assay: Antiproliferative activity against human HeLa cells assessed as decrease in cell growth measured after 48 hrs by SRB method; format: functional, cell-based
# [7] = Antiproliferative activity against human SK-OV-3 MDR-1-6/6 cells expressing Pgp assessed as decrease in cell growth measured after 48 hrs by SRB method; format: functional; settings: SK-OV-3, 48 h
# [8] = species on record: Bos taurus; assay: Inhibition of [3H]colchicine binding to bovine tubulin at 5 uM measured after 10 mins by scintillation counting
# In short: (§1)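 Purified bovine brain tubulin at 1.0 µM was mixed with 5.0 µM [3H]colchicine and inhibitor, plus components that stabilize colchicine binding, in 5% DMSO; tubulin was added last, on ice. Binding ran 10 min at 37 °C and was stopped with ice water. Mixtures were filtered through stacked DEAE-cellulose filters, and bound radiolabel was measured by scintillation counting.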
# [9] = Relative resistance, ratio of IC50 for antiproliferative activity against human SK-OV-3 MDR-1-6/6 cells expressing Pgp to IC50 antiproliferative activity against human SK-OV-3 cells; format: functional
# [10] = tested on: SK-OV-3; assay: Antiproliferative activity against human SK-OV-3 cells assessed as decrease in cell growth measured after 48 hrs by SRB method; format: functional, cell-based; settings: SK-OV-3, 48 h
# [11] = species on record: Bos taurus; assay: Inhibition of [3H]colchicine binding to bovine tubulin at 1 uM measured after 10 mins by scintillation counting; in short: as §1
SMILES,IC50 [1] [nM],EC50 [2] [nM],IC50 [4] [nM],IC50 [6] [nM],inhibition [8] [%],IC50 [10] [nM],inhibition [11] [%],IC50 [3] [nM],Ratio IC50 [5],IC50 [7] [nM],Ratio IC50 [9]
COc1ccc2c(N(C)c3nc(C)nc4c3CCC4)cccc2c1,,> 10000,> 20000,,,,,88.3,,,
COc1ccc(N(C)c2nc(C)nc3c2CCC3)c2ccccc12,230,500,1400,250,72,330,,35.1,0.7,400,1.2
COc1ccc(/C=C\c2cc(OC)c(OC)c(OC)c2)cc1O [COMBRETASTATIN A4],,13,,,,,,,,6.6,

# More lines, in order of falling EC50 [2], values ahead:
IC50 [1] [nM],EC50 [2] [nM],IC50 [4] [nM],IC50 [6] [nM],inhibition [8] [%],IC50 [10] [nM],inhibition [11] [%],SMILES,IC50 [3] [nM],Ratio IC50 [5],IC50 [7] [nM],Ratio IC50 [9]
25.7,282,,,,,,COc1ccc(N(C)c2nc(C)nc3c2CC(C)C3)cc1 (stereo not drawn),,,,
34,184,1200,56.4,93,37,77,COc1cccc2cc(N(C)c3ncnc4c3CCC4)ccc12,72.5,0.8,74,2
,26,1600,,92,,70,COc1ccc(N(C)c2nc(C)nc3c2CCC3)cc1,,,16.4,
